In ChEMBL document CHEMBL1129338, “Inhibitors of acyl-CoA:cholesterol O-acyltransferase. synthesis and pharmacological activity of (+/-)-2-dodecyl-alpha-phenyl-N-(2,4,6-trimethoxyphenyl)-2H-tetrazole-5- acetamide and structurally related tetrazole amide derivatives” (J Med Chem, 1996):

What was measured:
[1] = biological target: T1, Sterol O-acyltransferase 1 (Rattus norvegicus, UniProt O70536); test: In vitro inhibitory activity against acyl coenzyme A:cholesterol acyltransferase 1 of liver microsomes isolated from cholesterol-fed rats.
T1 sequence (O70536 whole entry): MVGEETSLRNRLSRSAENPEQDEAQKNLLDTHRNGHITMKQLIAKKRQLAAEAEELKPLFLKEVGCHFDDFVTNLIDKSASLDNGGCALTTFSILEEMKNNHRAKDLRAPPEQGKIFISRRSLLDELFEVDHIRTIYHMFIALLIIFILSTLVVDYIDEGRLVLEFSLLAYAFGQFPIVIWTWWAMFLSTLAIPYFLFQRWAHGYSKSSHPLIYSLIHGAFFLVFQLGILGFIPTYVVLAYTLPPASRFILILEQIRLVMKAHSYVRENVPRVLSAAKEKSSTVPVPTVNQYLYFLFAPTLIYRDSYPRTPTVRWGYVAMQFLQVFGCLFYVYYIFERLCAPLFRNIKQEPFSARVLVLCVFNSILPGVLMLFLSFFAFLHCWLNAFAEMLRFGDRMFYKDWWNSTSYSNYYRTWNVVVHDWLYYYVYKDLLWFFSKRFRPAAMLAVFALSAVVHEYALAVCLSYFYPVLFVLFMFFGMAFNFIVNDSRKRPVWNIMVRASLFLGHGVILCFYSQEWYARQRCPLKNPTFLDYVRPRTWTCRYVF
Summary of the method: (§1)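 ACAT inhibition was measured in hepatic microsomes isolated from cholesterol-fed rats. Each determination was run in triplicate, and IC50 was reported.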

[2] = biological target: T2, Sterol O-acyltransferase 1 (Mus musculus) (UniProt Q61263); test: In vitro inhibitory activity against acyl coenzyme A:cholesterol acyltransferase 1 in cell culture assay using murine IC-21 macrophages at 0.1 uM
T2 sequence (whole entry): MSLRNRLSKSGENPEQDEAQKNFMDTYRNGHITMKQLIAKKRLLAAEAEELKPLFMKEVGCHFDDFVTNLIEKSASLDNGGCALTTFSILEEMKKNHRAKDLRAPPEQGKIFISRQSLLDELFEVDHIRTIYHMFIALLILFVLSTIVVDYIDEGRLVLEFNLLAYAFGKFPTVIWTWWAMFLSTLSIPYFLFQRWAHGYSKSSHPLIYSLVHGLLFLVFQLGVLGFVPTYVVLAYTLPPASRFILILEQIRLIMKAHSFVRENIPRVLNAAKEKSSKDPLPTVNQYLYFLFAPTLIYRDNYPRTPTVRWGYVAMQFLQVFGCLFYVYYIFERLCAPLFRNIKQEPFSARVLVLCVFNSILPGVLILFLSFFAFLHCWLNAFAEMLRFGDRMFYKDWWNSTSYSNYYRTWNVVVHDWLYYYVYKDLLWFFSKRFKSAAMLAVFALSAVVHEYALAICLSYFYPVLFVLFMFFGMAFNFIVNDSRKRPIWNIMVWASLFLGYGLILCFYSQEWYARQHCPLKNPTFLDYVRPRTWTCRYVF
Summary of the method: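 IC-21 mouse macrophages were preincubated 16 h in serum-free DMEM with 20 µM albumin and phosphatidylserine/cholesterol vesicles. The vesicles were sonicated in 150 mM NaCl, 5 mM MOPS, 1 mM EDTA, pH 7.4, and filter-sterilized. Medium was then replaced with serum-free DMEM containing the compound in DMSO at 0.1 µM. Percent inhibition was read, with cell protein measured by the Lowry method.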

Oryctolagus cuniculus [3] = test: % change in total cholesterol(TC) versus progression control (PC) with out drug intervention in chronic cholesterol-fed rabbit model at a dose of 25 mg/kg; type: functional
Summary of the method: (§2)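 Male New Zealand rabbits (1-1.5 kg) were meal-fed 50 g/day of chow with 0.5% cholesterol, 3% coconut oil and 3% peanut oil. After 1 week, compound was added to the diet for 2 weeks at 5 or 25 mg/kg. Plasma total cholesterol came from cardiac blood of fasted animals after nitrogen asphyxiation. It was compared with cholesterol-fed progression controls or with T0, the start of drug intervention, when plasma cholesterol was taken 24 h after the drug meal.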

Oryctolagus cuniculus [4] = test: Percent change in total cholesterol(TC) versus (T0)- at which drug intervention begins at a dose of 25 mg/kg in the chronic cholesterol-fed rabbit model; type: functional; summary of the method: as §2
Oryctolagus cuniculus [5] = test: Oral bioactivity expressed as %inhibition after 4 hours of drug administration (dose 25 mg/kg) in rabbit bioassay; type: functional
Summary of the method: (§3)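 Plasma was taken before dosing and at 1, 2 and 4 h. Plasma (0.2 mL) was hexane-extracted, dried and redissolved in chloroform/methanol 2:1. It was then tested for ACAT inhibition in the liver microsomal assay alongside spiked standards and a 2.5 µM CI-976 reference.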

Oryctolagus cuniculus [6] = test: % change in total cholesterol(TC) versus (T0)- at which drug intervention begins at a dose of 5 mg/kg in chronic cholesterol-fed rabbit model; type: functional; summary of the method: as §2
Oryctolagus cuniculus [7] = test: % change in total cholesterol(TC) versus progression control (PC) with out drug intervention in chronic cholesterol-fed rabbit model at a dose of 5 mg/kg; type: functional; summary of the method: as §2
Rattus norvegicus [8] = test: Percent change in High Density Lipoproteins (HDL) in Chronic Cholesterol -Fed rat model at a dose 30 mg/kg; type: functional
Summary of the method: (§4)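 Rats ate a high-fat, high-cholesterol diet for 14 days. During the second week they received the test compound daily by gavage at 30 mg/kg, in a carboxymethylcellulose/Tween-20 aqueous vehicle. Plasma lipids (total cholesterol, HDL-C, non-HDL-C) were read as percent change.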

Rattus norvegicus [9] = test: Percent change in total cholesterol (TC) in cholic acid (0.5%)-, cholesterol (1.5%) -, and peanut oil (5.5%)- fed rats at a dose 30 mg/kg.; type: functional
Rattus norvegicus [10] = test: In vitro percent decrease in cholesterol activity at 30 mg/kg in acute rat screen; type: functional; conditions: in the assay text read “In vivo” for “In vitro”
Summary of the method: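 Rats received a single gavage dose of 30 mg/kg, suspended in carboxymethylcellulose/Tween-20 in water, followed by one high-fat, high-cholesterol meal. The read-out was inhibition of the overnight rise in plasma total cholesterol, as percent change.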

[11] = biological target: Sterol O-acyltransferase 1 (Mus musculus) (UniProt Q61263); test: Percent change of compound against Acyl coenzyme A:cholesterol acyltransferase 1 in cell culture assay using murine IC-21 macrophages at 0.1(uM)
Oryctolagus cuniculus [12] = test: Oral bioactivity expressed as %inhibition after 4 hours of drug administration (dose 50 mg/kg) in rabbit bioassay; type: functional; summary of the method: as §3
Rattus norvegicus [13] = test: Change in total cholesterol in Chronic Cholesterol-Fed rat model at dose 30 mg/kg; type: functional; summary of the method: as §4
Rattus norvegicus [14] = test: Percent change in non High Density Lipoproteins (HDL) in Chronic Cholesterol -Fed rat model at a dose 30 mg/kg
[15] = biological target: T1, Sterol O-acyltransferase 1; test: Inhibitory concentration against Acyl coenzyme A:cholesterol acyltransferase 1 from rat liver; summary of the method: as §1
[16] = biological target: T3, Acyl-CoA:cholesterol acyltransferase (Oryctolagus cuniculus, UniProt Q95214); test: Inhibitory concentration against Acyl coenzyme A:cholesterol acyltransferase 1 from rabbit intestine
T3 sequence (Q95214 whole entry): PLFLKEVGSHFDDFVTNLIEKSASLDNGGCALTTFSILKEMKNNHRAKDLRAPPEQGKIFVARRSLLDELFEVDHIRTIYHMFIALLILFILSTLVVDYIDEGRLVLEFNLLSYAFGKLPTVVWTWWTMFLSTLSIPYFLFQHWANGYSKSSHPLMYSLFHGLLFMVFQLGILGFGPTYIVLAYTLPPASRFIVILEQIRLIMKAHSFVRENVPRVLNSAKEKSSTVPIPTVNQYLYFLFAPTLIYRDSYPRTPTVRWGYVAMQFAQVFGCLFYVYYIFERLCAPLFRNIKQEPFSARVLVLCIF

Oryctolagus cuniculus [17] = test: Dose response in cholesterol fed rabbit after oral administration; type: functional
Summary of the method: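 Cholesterol-fed rabbit model with oral dosing across a dose series, 8 animals per dose. Plasma cholesterol reduction was averaged at each dose. ED50, the dose lowering plasma total cholesterol 50%, was calculated from these mean responses with the median-effect equation.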

Rattus norvegicus [18] = test: % change in total cholesterol in Chronic Cholesterol-Fed rat model at dose 30 mg/kg; type: functional; summary of the method: as §4
Rattus norvegicus [19] = test: Effective dose to lower nonHDL-C in a cholesterol fed rat model in vivo; type: functional
[20] = test system: Acyl-CoA:cholesterol acyltransferase (Rattus norvegicus); test: Ability to reduce cholesterol absorption, i.e. the appearance of lymph cholesteryl ester at a dose of 10 mg/kg
Rattus norvegicus [21] = test: Percent change in total cholesterol (TC) in cholic acid (0.5%) - cholesterol (1.5% - peanut oil (5.5%) - fed rats at a dose 30 mg/kg; type: functional
Oryctolagus cuniculus [22] = test: Change in total cholesterol(TC) versus (T0)- at which drug intervention begins at a dose of 5 mg/kg in chronic cholesterol-fed rabbit model; type: functional; summary of the method: as §2
Oryctolagus cuniculus [23] = test: Change in total cholesterol(TC) versus progression control (PC) with out drug intervention in chronic cholesterol-fed rabbit model at a dose of 25 mg/kg; type: functional; summary of the method: as §2
Oryctolagus cuniculus [24] = test: Change in total cholesterol(TC) versus progression control (PC) with out drug intervention in chronic cholesterol-fed rabbit model at a dose of 5 mg/kg; type: functional; summary of the method: as §2
[25] = biological target: T4, Acyl-CoA:cholesterol acyltransferase (Oryctolagus cuniculus) (UniProt Q95214); conditions: 25 mg/kg
T4 sequence (whole entry): T3 sequence (Q95214 whole entry)

[26] = biological target: T4, Acyl-CoA:cholesterol acyltransferase (Oryctolagus cuniculus); conditions: at 25 mg/kg

| SMILES | IC50 [1] [nM] | inhibition [2] [%] | Change (Oryctolagus cuniculus [3]) [%] | Change (Oryctolagus cuniculus [4]) [%] | inhibition in vivo at 25 mg/kg (Oryctolagus cuniculus [5]) [%] | Change (Oryctolagus cuniculus [7]) [%] | Change (Rattus norvegicus [8]) [%] | Change (Rattus norvegicus [9]) [%] | Decrease (Rattus norvegicus [10]) [%] | inhibition in vivo at 50 mg/kg (Oryctolagus cuniculus [12]) [%] | Change (Rattus norvegicus [13]) [%] | Change (Rattus norvegicus [14]) [%] | ED50 (Oryctolagus cuniculus [17]) [mg/kg] | other results |
| --- | --- | --- | --- | --- | --- | --- | --- | --- | --- | --- | --- | --- | --- | --- |
| CCCCCCCCCCCCn1nnc(C(=O)Nc2c(OC)cc(OC)cc2OC)n1 | 35600 | – | – | – | – | – | – | – | – | – | – | – | – | Change [11]: 21% |
| C=CCCCCCCCCCn1nnc(C(C(=O)Nc2c(OC)cc(OC)cc2OC)c2ccccc2)n1 (stereo not drawn) | 54 | 54 | – | – | – | – | 102 | <56 | – | 26 | <72 | <77 | – | – |
| CCCCCCCCCCCCn1nnc(C(C(=O)Nc2c(C(C)C)cccc2C(C)C)c2ccccc2)n1 (stereo not drawn) | – | 47 | <73 | <43 | 96 | <61 | 27 | <66 | 66 | – | <38 | <40 | 1.2 | – |
| CCCCCCCCCCCCn1nnc(C(C)C(=O)Nc2c(OC)cc(OC)cc2OC)n1 (stereo not drawn) | 31 | 49 | – | – | – | – | – | – | – | – | – | – | – | Change (Rattus norvegicus [21]): <55% |
| CCCCCCCCCCCCn1nnc(C(Cc2ccccc2)C(=O)Nc2c(OC)cc(OC)cc2OC)n1 (stereo not drawn) | 49 | 77 | – | – | 0 | – | 27 | <73 | – | – | – | <50 | – | Change (Rattus norvegicus [18]): <48% |
| CCCCCCCCCCC(C)(C)C(=O)Nc1c(OC)cc(OC)cc1OC [CL-976] | – | – | – | – | – | – | – | – | – | – | – | – | 21.8 | Change (Oryctolagus cuniculus [22]): 96%; Change (Oryctolagus cuniculus [23]): <54%; Change (Oryctolagus cuniculus [24]): <28%; ED50 (Rattus norvegicus [19]): 19 mg/kg; Change [25]: 19%; inhibition [26]: 45% |

Second part, led by results:

| IC50 [1] [nM] | inhibition [2] [%] | SMILES | Change (Oryctolagus cuniculus [3]) [%] | Change (Oryctolagus cuniculus [4]) [%] | inhibition in vivo at 25 mg/kg (Oryctolagus cuniculus [5]) [%] | Change (Oryctolagus cuniculus [7]) [%] | Change (Rattus norvegicus [8]) [%] | Change (Rattus norvegicus [9]) [%] | Decrease (Rattus norvegicus [10]) [%] | inhibition in vivo at 50 mg/kg (Oryctolagus cuniculus [12]) [%] | Change (Rattus norvegicus [13]) [%] | Change (Rattus norvegicus [14]) [%] | ED50 (Oryctolagus cuniculus [17]) [mg/kg] | other results |
| --- | --- | --- | --- | --- | --- | --- | --- | --- | --- | --- | --- | --- | --- | --- |
| 15 | 67 | CCCCCCCCCCCCc1nnn(C(C(=O)Nc2c(C(C)C)cccc2C(C)C)c2ccccc2)n1 (stereo not drawn) | <68 | <20 | 91 | <55 | 50 | <77 | 77 | – | – | – | – | Change (Oryctolagus cuniculus [6]): 18% |
| 25 | 37 | C=CCCCCCCCCCCn1nnc(C(C(=O)Nc2c(OC)cc(OC)cc2OC)c2ccccc2)n1 (stereo not drawn) | – | – | – | – | 98 | <63 | – | 37 | <52 | <58 | – | – |
| 23 | 40 | CCCCCCCCCCCCn1nnc(C(C(=O)Nc2c(OC)cc(OC)cc2OC)c2ccccc2)n1 (stereo not drawn) | <78 | <38 | 0 | <71 | 83 | <63 | – | 4 | – | <68 | 0.1 | IC50 [15]: 23 nM; IC50 [16]: 8 nM; Change (Rattus norvegicus [18]): <60%; ED50 (Rattus norvegicus [19]): 6.4 mg/kg; Reduction [20]: 79% |
| 21 | 52 | CCCCCCCCCCCCc1nnn(C(C(=O)Nc2c(OC)cc(OC)cc2OC)c2ccccc2)n1 (stereo not drawn) | <68 | – | 0 | <63 | – | <65 | 65 | – | – | – | – | Change (Oryctolagus cuniculus [6]): <11% |
